Key:
[1] = molecular target: T1, Endothelin receptor type B (Sus scrofa, UniProt P35463); test: In vitro ability to inhibit specific [125I]ET1 binding to porcine kidney (inner medulla) membranes Endothelin B receptor
T1 sequence (P35463 whole entry): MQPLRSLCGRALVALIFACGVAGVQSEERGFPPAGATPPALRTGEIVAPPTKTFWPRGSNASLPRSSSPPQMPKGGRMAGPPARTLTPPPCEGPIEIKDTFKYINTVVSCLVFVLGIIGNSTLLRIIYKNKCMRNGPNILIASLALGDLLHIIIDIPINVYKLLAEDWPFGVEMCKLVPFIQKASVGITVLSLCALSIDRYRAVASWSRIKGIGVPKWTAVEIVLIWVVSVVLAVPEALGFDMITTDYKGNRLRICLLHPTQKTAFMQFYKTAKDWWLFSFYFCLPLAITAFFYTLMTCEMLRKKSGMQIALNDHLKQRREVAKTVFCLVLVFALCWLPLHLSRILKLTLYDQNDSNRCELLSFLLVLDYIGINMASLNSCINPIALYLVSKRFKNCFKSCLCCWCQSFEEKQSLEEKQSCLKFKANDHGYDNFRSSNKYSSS

Endothelin-1 receptor = molecular target: T2, Endothelin-1 receptor (Rattus norvegicus, UniProt P26684); test: In vitro ability to inhibit specific [125I]ET1 binding to rat aorta membranes Endothelin A receptor; format: tissue-based
T2 sequence (P26684 whole entry): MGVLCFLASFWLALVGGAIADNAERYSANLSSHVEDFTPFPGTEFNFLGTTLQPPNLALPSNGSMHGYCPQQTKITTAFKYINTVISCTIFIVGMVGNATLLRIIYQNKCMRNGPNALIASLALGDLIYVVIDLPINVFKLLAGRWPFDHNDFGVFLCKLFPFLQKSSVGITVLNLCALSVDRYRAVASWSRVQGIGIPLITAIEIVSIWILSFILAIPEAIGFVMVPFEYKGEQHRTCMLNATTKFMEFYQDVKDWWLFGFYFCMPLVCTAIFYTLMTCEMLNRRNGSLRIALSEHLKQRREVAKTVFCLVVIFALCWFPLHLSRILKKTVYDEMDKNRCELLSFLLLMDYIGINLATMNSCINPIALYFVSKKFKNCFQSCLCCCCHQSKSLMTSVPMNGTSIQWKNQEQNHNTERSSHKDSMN

Rattus norvegicus = organism: Rattus norvegicus; test: Compound was evaluated for the functional assay performed by obtaining ET-1 concentration-response curves [pA2(ETA)] in isolated rat aortic rings; conditions: Aorta, read-out: pA2 (converted)
Summary of the method: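 Functional ETA assay: ET-1 concentration-response curves in isolated rat aortic rings with the endothelium removed. Antagonism is expressed as pA2.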

IC50 [1] [nM] | IC50 (Endothelin-1 receptor) [nM] | SMILES | Kb (Rattus norvegicus) [nM]
1900 | 160 | COc1cc(C/C(C(=O)c2ccc(OC(F)F)cc2)=C(/C(=O)O)c2ccc3nsnc3c2)cc(OC)c1OC | 
340 | 3.7 | COc1cc(C/C(C(=O)c2cc(OC)c(OC)c(OC)c2)=C(/C(=O)O)c2ccc3nsnc3c2)cc(OC)c1OC | 
400 | 6.5 | COc1cc(C/C(C(=O)c2ccc3c(c2)OCO3)=C(/C(=O)O)c2ccc3nsnc3c2)cc(OC)c1OC | 
1200 | 26 | COc1ccc(C(=O)/C(Cc2ccccc2)=C(\C(=O)O)c2ccc3nsnc3c2)cc1 | 25.1
1800 | 28 | COc1ccc(C/C(C(=O)c2ccc(OC)cc2)=C(/C(=O)O)c2ccc3nsnc3c2)cc1 | 
260 | 1.4 | COc1ccc(C(=O)/C(Cc2cc(OC)c(OC)c(OC)c2)=C(\C(=O)O)c2ccc3nsnc3c2)cc1C | 
1800 | 4.6 | COc1cccc(C(=O)/C(Cc2cc(OC)c(OC)c(OC)c2)=C(\C(=O)O)c2ccc3nsnc3c2)c1 | 
